Screening data deposited in PubChem by several laboratories.
HNF4A DNA FP = change in binding of human HNF4 alpha to DNA | 360,000 compounds, 0.3% hits | P41235 | activity change, % at 10 µM | HNF4a-FITC DNA binding, fluorescence polarization, 1 h | AID 1224865; in the data active = activity change above about 30%, passing the limit was not always enough
Granule exo inh = blocks lytic granule exocytosis; AID 651702; inhibition, % at 10 µM; TALL-104 LAMP-1 surface exposure, flow cytometry; cells stimulated with thapsigargin and PMA; 360,000 compounds, 0.66% hits;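 active = inhibition above about 55%, limit read from the data; inconclusive = no clear call, values can overlap the other calls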
Myeloid diff MLP = myeloid differentiation induction. AID 624256. calls only at 10 µM. 360,000 compounds, 1% hits. ER-HoxA9 myeloid progenitors, lysozyme-GFP differentiation, flow cytometry;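 active = normalized GFP-positive differentiation at or above the plate's own cutoff, the solvent-only control mean plus 3 SD; inconclusive = no clear call, values can overlap the other calls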;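 note: cells exposed to compound for four days before flow analysis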
SENP1 inh = inhibitors of human SENP1 SUMO protease catalytic domain; 360,000 compounds, 0.21% hits; AID 624204; Q9P0U3; inhibition, % at 10 µM; recombinant SENP1 catalytic domain, CyPet-SUMO1-YPet FRET cleavage;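 active = inhibition at least 30% at 10 µM, raw YFP signal under a set limit, fluorescence ratio 0.5 to 1.5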
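Test system: recombinant human SENP1 catalytic domain, His6-tagged / Medium: pH 8 Tris buffer with EDTA, NaCl, BME, BSA, NP40, catalase / Also added: SUMO1 FRET substrate flanked by Cypet and Ypet, 25 nM / Times: 50 min reaction at room temperature / Signal: FRET, CFP and YFP emission / Control set: no-enzyme low control and enzyme-plus-DMSO high control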
H9c2 protect = myocardial damage modulation in H9c2 cells | protection from H2O2 cell death, % at 20 µM | H9c2 cardiomyocytes, H2O2 injury protection, ATPLite, 2 h | AID 588492 | 360,000 compounds, 0.63% hits;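 active = compounds giving at least 50% protection of heart cells from peroxide-induced death in the single-dose screen, raw or plate-pattern-corrected value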
Pemphigus Ab inh = human desmoglein-3 autoantibody binding inhibition | P32926 | DSG3-coupled beads, scFv-anti-DSG3-GFP binding, flow cytometry; hits give low values | binding (percent of control), % at 10 µM | 310,000 compounds, 0.48% hits;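 active = binding more than 3 SD below its plate's average and above zero; inconclusive = below that plate limit but binding exactly zero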;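 note: hits lower antibody fragment binding to DSG3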
Target sequence (P32926 whole entry, looked up, the tested form may be a part): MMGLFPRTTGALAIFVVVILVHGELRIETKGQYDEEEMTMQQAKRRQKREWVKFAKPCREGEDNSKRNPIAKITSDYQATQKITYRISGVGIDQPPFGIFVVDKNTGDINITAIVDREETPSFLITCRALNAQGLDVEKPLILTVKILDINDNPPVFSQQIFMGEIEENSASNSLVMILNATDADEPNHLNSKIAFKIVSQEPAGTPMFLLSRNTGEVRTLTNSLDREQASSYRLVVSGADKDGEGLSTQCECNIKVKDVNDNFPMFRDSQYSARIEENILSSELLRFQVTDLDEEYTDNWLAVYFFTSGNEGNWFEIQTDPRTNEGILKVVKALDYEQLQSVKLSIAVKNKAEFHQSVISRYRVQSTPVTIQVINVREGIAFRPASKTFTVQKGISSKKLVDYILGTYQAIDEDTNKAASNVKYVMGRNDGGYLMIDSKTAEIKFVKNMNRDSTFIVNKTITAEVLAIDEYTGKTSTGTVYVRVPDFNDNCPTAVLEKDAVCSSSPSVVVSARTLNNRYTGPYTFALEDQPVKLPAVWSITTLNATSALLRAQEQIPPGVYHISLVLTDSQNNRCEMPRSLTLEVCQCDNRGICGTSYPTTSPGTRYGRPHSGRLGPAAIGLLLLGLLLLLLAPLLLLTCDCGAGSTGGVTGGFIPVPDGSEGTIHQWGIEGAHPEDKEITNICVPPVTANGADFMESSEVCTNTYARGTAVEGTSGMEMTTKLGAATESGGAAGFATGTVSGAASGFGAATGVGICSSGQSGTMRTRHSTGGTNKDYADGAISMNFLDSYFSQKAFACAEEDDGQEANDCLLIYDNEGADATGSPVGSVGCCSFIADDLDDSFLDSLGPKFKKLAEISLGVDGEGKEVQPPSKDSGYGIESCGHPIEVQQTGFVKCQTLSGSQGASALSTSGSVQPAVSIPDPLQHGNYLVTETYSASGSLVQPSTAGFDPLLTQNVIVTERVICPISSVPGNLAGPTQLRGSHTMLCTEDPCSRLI
Large screens that a line does not name were inactive. Only some compounds are listed: those with a hit (about 3% of all), similar ones and a draw of the others.

COc1ccc(S(N)(=O)=O)cc1C(=O)OCC1CCCCC1	none
O=C(NCCc1ccccc1Cl)c1ccc2nc3ccccc3c(=O)n2c1	H9c2 protect 58
O=C(NCCN1CCCC1)c1ccc2c(c1)N(Cc1ccccc1)C(=O)c1ccccc1S2(=O)=O	none
O=C(c1ccc(Cl)cc1Cl)N1CCN(c2ccc(N3CCOCC3)nn2)CC1	none
COc1ccc(N(CC(=O)NC2CCCCC2)C(=O)CCC(=O)Nc2nc(C)cs2)cc1	none
CN(CCO)c1cc(Sc2nc3ccccc3s2)c2nonc2c1[N+](=O)[O-]	Granule exo inh 56
C[C@H](CO)N1C[C@H](C)[C@@H](CN(C)Cc2ccc(Cl)c(Cl)c2)Oc2c(NC(=O)Cc3ccccc3)cccc2C1=O	Myeloid diff MLP active
N#Cc1ccc[n+](CC(=O)c2ccc(Cl)cc2)c1	Myeloid diff MLP active
COc1cc(O)oc1C=Nc1ccc(C(=O)O)cc1	none
COc1ccc(OCCCC(=O)Nc2cc(S(=O)(=O)N3CCCCC3)ccc2C)cc1	none
COC(=O)c1ccccc1COn1c(=O)c[n+]([O-])c2ccccc21	Myeloid diff MLP active
COc1ccc(N=Cc2nc(-c3ccccc3)oc2OC(C)=O)cc1	none (no result: Pemphigus Ab inh)
COc1cccc(OCC(=O)NNC(=O)C(=O)Nc2ccc(OC)cc2OC)c1	none
Cc1ccc(N2C(=O)N(CC(=O)Nc3c(C)cc(C)cc3Cl)C(=O)C2C)cc1 (centres undefined)	none
Cc1ccc(CC(=O)N(C)CC(=O)Nc2ccc(N3CCOCC3)cc2)cc1C	none
O=C(c1cccs1)c1no[n+]([O-])c1C(=O)c1cccs1	Granule exo inh 82
COc1ccc([N+](=O)[O-])cc1NCC(=O)Nc1cccc(S(=O)(=O)N2CCCC2)c1	none
CCOC(=O)C1=C(COC(=O)C(CC)c2ccccc2)NC(=O)NC1C (centres undefined)	Pemphigus Ab inh inconclusive
CC(C1CC2CCC1C2)N1CC(O)=C(c2nc3ccccc3[nH]2)C1=N (centres undefined)	Myeloid diff MLP active
COc1ccc(C(=O)N/N=C/c2ccccn2)cc1OC	none (no result: Pemphigus Ab inh)
Nc1cc(=O)[nH]c(SCC(=O)Nc2ccc([N+](=O)[O-])cc2)n1	none
Cn1ncc2c(=S)[nH]c(=S)[nH]c21	none (no result: H9c2 protect, Pemphigus Ab inh)
CC(=O)NC1=NN(C(C)=O)C(c2ccc(F)cc2)S1 (centres undefined)	none
O=C(Cc1ccccc1)NCc1n[nH]c(=S)n1-c1ccccc1	Pemphigus Ab inh 12
Nc1cc([N+](=O)[O-])cc2oc(-c3ccccc3)cc12	SENP1 inh 34.1
COC(=O)c1ccccc1NC(=O)c1ccc2nccnc2c1	H9c2 protect 64.2 (no result: Pemphigus Ab inh)
Cc1cc(C)c(S(=O)(=O)N2CCN(C(=O)c3cc(=O)[nH]c4ccccc34)CC2)c(C)c1	H9c2 protect 63
Cc1cccc(NC(=O)C2CCCN(S(=O)(=O)c3cccc4nonc34)C2)c1 (centres undefined)	none
CC(=Nc1ccc(O)cc1)c1sc2ccccc2c1O	none
CC(=O)C(Cc1ccccc1)NC(=O)COC(=O)c1cc(S(=O)(=O)N2CCOCC2)ccc1F (centres undefined)	none
C/C(=C/C(=O)O)C(=O)Nc1cccc(C(F)(F)F)c1	none
Cc1ccc(C(C)C)c(OCc2nn(CC(=O)c3ccc(OC(F)F)cc3)c3[n+]2CCCCC3)c1	SENP1 inh 67
Cc1cc(C(=O)NNC(=O)CCCOc2ccccc2)c(C)o1	none
O=S(=O)(c1ccc2oc(=S)[nH]c2c1)N1CCOCC1	none
CC(=O)c1ccc(OCCCC(=O)OCC(=O)N2CCN(S(=O)(=O)c3ccc(C)cc3C)CC2)cc1	none
CSCC[C@H](NC(=O)Cc1c(C)c2cc3c(C)c(C)oc3cc2oc1=O)C(=O)N[C@@H](C(=O)O)c1ccccc1	none (no result: Pemphigus Ab inh)
Clc1cccc(CNc2nc(-c3cccnc3)nc3ccccc23)c1	Granule exo inh 99
COc1ccccc1N(C)S(=O)(=O)c1ccc(Cl)c(C(=O)NNC(=O)c2ccccc2O)c1	none
O=C(O)Cc1sc(Nc2cccc3ccccc23)nc1-c1ccc(F)cc1	none
COc1ccc(CNC(=O)C2CCN(S(=O)(=O)c3cccc4cccnc34)CC2)cc1	none
Oc1c(/C=C/C=C/C=Nc2ccccc2)sc(=S)n1Cc1ccccc1	HNF4A DNA FP 43
COc1ccc2cc(-c3ccn[nH]3)ccc2c1	Myeloid diff MLP active
CCOC(=O)Cn1c(=NC(=O)c2cc(-c3cccs3)nc3ccccc23)sc2cc(S(N)(=O)=O)ccc21	H9c2 protect 75.3
Cc1cc(C)cc(OCCNC(=O)c2cc(S(=O)(=O)N3CCOCC3)ccc2F)c1	Pemphigus Ab inh 58
CCn1c(O)c(/C=N/N=C2CCCCC2)c2cc(C3=NNC(=O)CC3)ccc21	H9c2 protect 54
Cc1cnc(CNC(=O)c2ccc(OC3CCN(C(=O)C4CC4)CC3)cc2)cn1	HNF4A DNA FP 40
COCCCNC(=O)c1ccc(CS(=O)(=O)c2ccccc2OC)o1	none
O=C(NN1C(=O)/C(=C\c2ccc(O)c([N+](=O)[O-])c2)SC1=S)c1ccccc1Cl	SENP1 inh 33
O=C(OCc1cnc(Cl)s1)c1ccccc1Cl	none
O=C(CCc1ccc(O)c(O)c1)N/N=C/c1ccc2c(c1)OCO2	H9c2 protect 86.8
CN(C)Cc1ccc(-c2nc3cccc4c3n2CCNC4=O)cc1	H9c2 protect 53.1
Cc1ccc(NC(=O)/C(=C\c2ccco2)NC(=O)c2ccco2)cc1	none
CCO[C@@H]1OC(C(=O)N2CCCCCCC2)=C[C@H](C2CCCCC2)[C@H]1CCCO	none
Cc1ccc(NC(=S)NC2CCN(Cc3ccccc3)CC2)cc1C	Myeloid diff MLP active
N#Cc1c(Nc2ccc(Cl)cc2)s[nH]c1=O	Granule exo inh 83
O=C(COc1ccccc1)N1CCN(S(=O)(=O)c2cccc([N+](=O)[O-])c2)CC1	none (no result: Pemphigus Ab inh)
COc1cc(CNC2CCCCCCC2)ccc1OCC(N)=O	none
COc1ccc(C2(SCC(N)C(=O)O)c3ccccc3-c3ccccc32)cc1 (centres undefined)	Pemphigus Ab inh 72
NC(=O)c1sc2nc(-c3ccccc3)c3c(c2c1N)CCCC3	Myeloid diff MLP active
O=c1c2ccccc2ncn1-c1ccc2c(c1)OCCO2	none
Cc1cc(C)n(-c2nnc(NC34CC5CC(CC(C5)C3)C4)nn2)n1	none
C=C1C(=O)[C@]23C[C@H]1CCC2[C@]1(C)CCC[C@@](C)(C(=O)O)C1C[C@@H]3O (some centres undefined)	Myeloid diff MLP inconclusive (no result: Pemphigus Ab inh)
O=c1[nH]nc(-c2ccc(NCCO)c([N+](=O)[O-])c2)c2ccccc12	H9c2 protect 68.3
Cc1nc2c(cnn2-c2ccccc2Cl)c(=O)n1-c1ccc(N2CCC(C)CC2)cc1	Myeloid diff MLP active
